{
  "source": "PubChem BioAssay AID573",
  "about": "(SRMLSC, 2007)",
  "note": "In all, about 65,000 compounds went through this assay and about 1,400 (2.2%) were called active. Only a selection was taken, and actives are over-represented in it overall. A number with no mark means an inactive call.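 The calls were made as follows: active = growth inhibition at or above a cutoff equal to the mean over every tested compound plus 3 SD (cut at about 60% in these data); inactive = the rest.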",
  "data": [
    {"assay": "growth inhibitors of E. coli tolC mutant, primary screen, strain BW25113 ΔtolC::kan, 384-well (AID 573);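 also: growth measured after 20 h incubation at 37 °C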", "conditions": "OD615, active compounds read high, screened at 10 µM (by protocol)", "outline": "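Test system – E. coli BW25113 ΔtolC::kan, tolC deletion mutant strain · Detection – OD at 615 nm · Buffer or medium – LB with kanamycin 50 µg/mL · Times – 20 h compound exposure of bacteria at 37 °C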", "values": [
      {"smiles": "Cc1nonc1NC(=O)c1ccccc1Br", "growth inhibition": "-1.19%"},
      {"smiles": "CCOC(=O)C1=C(C)NC(C)=C(C(=O)OCC)C1C1=COCCO1", "growth inhibition": "5.25%"},
      {"smiles": "CC(C)OCCCNc1ncnc2c1[nH]c1ccc(F)cc12", "growth inhibition": "96.2% (active)"},
      {"smiles": "CCOC(=O)Cn1c(CN(Cc2ccccc2)Cc2ccccc2)nc2c1c(=O)[nH]c(=O)n2C", "growth inhibition": "13%"},
      {"smiles": "CCS(=O)(=O)n1nc(-c2ccccc2)nc1SCc1ccccc1", "growth inhibition": "62.5% (active)"},
      {"smiles": "O=C1CSC(c2cccc(F)c2)N1c1ccccc1F", "note": "(stereo unspecified)", "growth inhibition": "9.21%"},
      {"smiles": "c1ccc2[nH]c(NCCN3CCOCC3)nc2c1", "growth inhibition": "-17.2%"},
      {"smiles": "COc1cc(C2C(C(=O)c3ccc(C)o3)=C(O)C(=O)N2CCc2ccccc2)ccc1O", "note": "(stereo unspecified)", "growth inhibition": "5.33%"},
      {"smiles": "CC1(N2CCOCC2)CC2(O)C(=[N+]1[O-])CCc1nonc12", "note": "(stereo unspecified)", "growth inhibition": "-7.92%"},
      {"smiles": "O=C(Nc1ccc(-c2nnc(-c3ccccc3)o2)cc1)c1ccc(Br)o1", "growth inhibition": "-0.33%"},
      {"smiles": "O=c1c(-c2ccc3c(c2)OCCO3)c(C(F)(F)F)oc2cc(O)cc(O)c12", "growth inhibition": "11.4%"},
      {"smiles": "COc1cc2ccccc2cc1C(=O)Nc1ccc(S(=O)(=O)Nc2cc(C)on2)cc1", "growth inhibition": "78.6% (active)"},
      {"smiles": "C=CCn1c(N)c(C(=O)OCC(C)C)c2nc3ccccc3nc21", "growth inhibition": "30.8%"},
      {"smiles": "CCCCc1nc2ccccc2c(=O)n1NC(=O)c1c(O)c2cccc3c2n(c1=O)CC3", "growth inhibition": "34.2%"},
      {"smiles": "COc1ccc(CCNC(=O)c2cc3sccc3n2C)cc1OC", "growth inhibition": "7.67%"},
      {"smiles": "CCN(CC)C(=O)CSc1nnc(-c2cccc(OC)c2)o1", "growth inhibition": "-2.54%"},
      {"smiles": "COc1cccc(NC(=O)Nc2nnc(N3CCCCC3C)s2)c1", "note": "(stereo unspecified)", "growth inhibition": "61.5% (active)"},
      {"smiles": "c1nnc2c3c4c(sc3ncn12)CCC4", "growth inhibition": "-4.55%"},
      {"smiles": "Cn1c(=O)c2c(nc(SCCNS(=O)(=O)c3ccccc3)n2C)n(C)c1=O", "growth inhibition": "0.89%"},
      {"smiles": "CCOC(=O)C1CCN(C(=O)C2CCN(S(=O)(=O)N3CCCC3)CC2)CC1", "growth inhibition": "-4.22%"},
      {"smiles": "O=C(c1ccco1)N1CCN(C(=O)c2ccc(COc3ccc(F)cc3)o2)CC1", "growth inhibition": "1.7%"},
      {"smiles": "O=C(CC1Oc2ccccc2NC1=O)NCCCN1CCN(Cc2ccccc2)CC1", "note": "(stereo unspecified)", "growth inhibition": "-13.8%"},
      {"smiles": "Cc1ccc2c(c1)c1ncnc(N3CCc4ccccc4C3)c1n2C", "growth inhibition": "21.5%"},
      {"smiles": "COc1ccc(CCN(C)CCN2C(=O)c3ccccc3C2=O)cc1OC", "growth inhibition": "-13.3%"},
      {"smiles": "COc1ccccc1N1CCN(C(=O)CN(Cc2ccc(Cl)cc2)S(C)(=O)=O)CC1", "growth inhibition": "25.9%"},
      {"smiles": "C=C(C)COc1ccc(-c2n[nH]c(C)c2-c2ccccc2OC)c(O)c1", "growth inhibition": "88.4% (active)"},
      {"smiles": "COC(=O)c1sc(=S)n(-c2ccccc2)c1N", "growth inhibition": "-12.6%"},
      {"smiles": "COc1cccc(N(C(=O)c2ccn[nH]2)C2(C(=O)Nc3c(C)cccc3C)CCCCC2)c1", "growth inhibition": "30.5%"},
      {"smiles": "COc1ccccc1N1CCN(C(=O)c2c(-c3c(Cl)cccc3Cl)noc2C)CC1", "growth inhibition": "23.5%"},
      {"smiles": "NC(=O)C1CC=CCC1C(=O)OCC(Cl)=C(Cl)Cl", "note": "(stereo unspecified)", "growth inhibition": "3.92%"},
      {"smiles": "CCc1nnc(NC(=O)C2CCCN2S(=O)(=O)c2ccccc2)s1", "note": "(stereo unspecified)", "growth inhibition": "3.73%"}
    ]}
  ]
}
